Where two headings read alike, the source gives them in different places. Values belong to the molecule of their own block, whether it stands above or below them.
What was measured:
[1] = biological target: T1, PETNR (Enterobacter cloacae, UniProt P71278); experiment: Substrate screen of PETNR by spectrophotometric assays or GC analysis; format: biochemical, Enterobacter cloacae st. PB2
T1 sequence (P71278 1-365): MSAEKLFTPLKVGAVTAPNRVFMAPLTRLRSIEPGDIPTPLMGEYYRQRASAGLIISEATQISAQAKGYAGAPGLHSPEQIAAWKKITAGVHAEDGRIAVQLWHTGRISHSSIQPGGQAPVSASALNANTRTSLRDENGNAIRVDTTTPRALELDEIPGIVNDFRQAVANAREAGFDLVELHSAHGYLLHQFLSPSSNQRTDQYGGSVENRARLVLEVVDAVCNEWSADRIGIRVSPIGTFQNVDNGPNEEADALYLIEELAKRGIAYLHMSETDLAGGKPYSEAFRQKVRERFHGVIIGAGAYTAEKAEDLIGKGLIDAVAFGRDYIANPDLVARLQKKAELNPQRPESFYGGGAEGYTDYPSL

[2] = biological target: T1, PETNR; experiment: Time course of ketoisophorone reduction and product racemisation, PETNR 0.02 μM; format: biochemical, Enterobacter cloacae st. PB2
In short: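 Racemisation time course of ketoisophorone reduction at pH 7.0 over 24 h; substrate added in DMF (2% final). Controls at 8 h either removed enzyme by 10 kDa spin filtration (5000 rpm, 5 min) or added the PETNR inhibitor 1,4,5,6-tetrahydroNADPH (1.2 mg), then incubated to 24 h total. Conversion by GC (DB-Wax); ee by GC (Chirasil-DEX-CB).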

[3] = biological target: T1, PETNR; experiment: Time effect on optical purity of levodione at PETNR 2 μM; format: biochemical, Enterobacter cloacae st. PB2; conditions: Supporting Information Table S1
[4] = biological target: T1, PETNR; experiment: Steady-state kinetics of PETNR with α,β-unsaturated activated alkenes; format: biochemical, Enterobacter cloacae st. PB2; conditions: for Km / kcat: apparent, 5% ethanol
[5] = biological target: T1, PETNR; experiment: Aerobic versus anaerobic steady-state reaction rate of PETNR; format: biochemical, Enterobacter cloacae st. PB2; conditions: aerobic compared to anaerobic assays
In short: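 NADPH oxidation was followed at 340 nm (365 nm for substrates absorbing at 340 nm) for 2 min at 25 °C. Anaerobic runs used a glove box (<5 ppm O2) with deoxygenated enzyme; aerobic runs were done outside it.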

[6] = biological target: T1, PETNR; conditions: cited from earlier work
[7] = biological target: T1, PETNR; experiment: Enzyme concentration dependence of the reduction of ketoisophorone by PETNR; format: biochemical, Enterobacter cloacae st. PB2; conditions: 2 h, pH 7.0, 3a 5 mM, NADPH 6 mM
In short: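 Ketoisophorone (5 mM) and NADPH (6 mM) with varied PETNR in 50 mM phosphate pH 7.0, shaken at 130 rpm at 30 °C for 2 h. Extraction was into ethyl acetate containing internal standard. Conversion was by GC (DB-Wax) and ee by GC on a Chirasil-DEX-CB column.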

[8] = anaerobic, pH 7.0, 25 °C, NADPH 100 μM

Structure (SMILES): N#C/C=C/c1ccccc1 [trans-cinnamonitrile]
activity of PETNR towards the substrate (in words) [1]: no activity

activity of PETNR towards the substrate (in words) [1]: inactive
Structure (SMILES): O=C1C=C(c2ccccc2)CCC1 [3-phenylcyclohexene-1-one]

decline in enantiopurity with time (rate of racemisation) ([2]; PETNR 0.02 μM, pH 7.0, 30 °C, aqueous, non-enzymatic): approximately 3 % ee/h | rate of racemisation [3]: 3 % ee/h
Structure (SMILES): C[C@@H]1CC(=O)CC(C)(C)C1=O [(R)-3b, (R)-Levodione]

Ki [4]: 3.2 ± 0.7 mM
Structure (SMILES): CC1=CC(=O)NC1=O [2a, 2-Methylmaleimide]

activity of PETNR towards the substrate (in words) [1]: significant reduction in enzyme activity
Structure (SMILES): CC1=CC(=O)CC1 [16a, 3-methylcyclopentenone]

Structure (SMILES): C/C=C/C#N [crotonitrile]
activity of PETNR towards the substrate (in words) [1]: no activity

Ki [4]: 23.3 ± 1.7 mM | reduction in the overall steady-state reaction rate [5]: 18%
Structure (SMILES): O=C1C=CCCC1 [4a, 2-cyclohexenone]

activity of PETNR towards the substrate (in words) [1]: did not reduce
Structure (SMILES): O=C(O)/C=C/c1ccccc1 [trans-cinnamic acid]

activity of PETNR towards the substrate (in words) [1]: no activity
Structure (SMILES): N#CC1=CCCCC1 [cyclohexene-1-carbonitrile]

activity of PETNR towards the substrate (in words) [1]: did not reduce
Structure (SMILES): COC(=O)C1=CCCCC1 [methyl cyclohexenecarboxylate, methyl 1-cyclohexene-1-carboxylate]

activity of PETNR towards the substrate (in words) [1]: no activity
Structure (SMILES): BrC1C=CCCC1 (stereo not drawn) [3-bromocyclohexene]

activity of PETNR towards the substrate (in words) [1]: no activity
Structure (SMILES): BrC=Cc1ccccc1 [β-bromostyrene]

activity of PETNR towards the substrate (in words) [1]: did not reduce
Structure (SMILES): COC(=O)/C=C/c1ccccc1 [methyl trans-cinnamate]

activity of PETNR towards the substrate (in words) [1]: significant reduction in enzyme activity
Structure (SMILES): CC1=CC(=O)CCC1 [15a, 3-methylcyclohexenone]

activity of PETNR towards the substrate (in words) [1]: did not reduce
Structure (SMILES): O=C(O)C1=CCCCC1 [1-cyclohexene-1-carboxylic acids, 1-cyclohexene-1-carboxylic acid]

activity of PETNR towards the substrate (in words) [1]: did not reduce
Structure (SMILES): O=C(O)/C=C(\C(=O)O)c1ccccc1 [3-phenylmaleic acid]

activity of PETNR towards the substrate (in words) [1]: did not reduce
Structure (SMILES): NC(=O)/C=C/c1ccccc1 [trans-cinnamide]

Km [4, 8]: 102 ± 10.5 µM | kcat [4, 8]: 6.23 ± 0.33 s⁻¹ | Ki ([4]; substrate inhibition, anaerobic, pH 7.0, 25 °C, NADPH 100 μM): 1.93 ± 0.46 mM | reduction in the overall steady-state reaction rate [5]: 48%
Structure (SMILES): CCC=C(C)C=O [10a, 2-methylpentenal]

Structure (SMILES): NC(=O)C1=CN([C@@H]2O[C@H](COP(=O)(O)OP(=O)(O)OC[C@H]3O[C@@H](n4cnc5c(N)ncnc54)[C@H](OP(=O)(O)O)[C@@H]3O)[C@@H](O)[C@H]2O)CCC1 [NADPH4, 1,4,5,6-tetrahydroNADPH]
inhibition of PETNR activity (in words) [6]: excellent inhibitor

Conv. [%] ([2]; 0.5 h, PETNR 0.02 μM, pH 7.0): 14% | Conv. [%] ([2]; 1 h, PETNR 0.02 μM, pH 7.0): 27% | Conv. [%] ([2]; 1.5 h, PETNR 0.02 μM, pH 7.0): 37% | Conv. [%] ([2]; 3 h, PETNR 0.02 μM, pH 7.0): 53% | Conv. [%] ([2]; 4 h, PETNR 0.02 μM, pH 7.0): 69% | Conv. [%] ([2]; 6 h, PETNR 0.02 μM, pH 7.0): 85% | Conv. [%] ([2]; 8 h, PETNR 0.02 μM, pH 7.0): 94% | Conv. [%] ([2]; 12 h, PETNR 0.02 μM, pH 7.0): 98% | Conv. [%] ([2]; 22 h, PETNR 0.02 μM, pH 7.0): >99% | Conv. [%] ([2]; 24 h, PETNR 0.02 μM, pH 7.0): >99% | Conv. [%] ([2]; 24 h, PETNR inhibitor NADPH4 (1.2 mg) added after 8 h): 99% | Conv. [%] ([2]; 24 h, filtered (10 K filter) after 8 h to remove all enzyme content): 99% | Km [4, 8]: 13.7 ± 0.5 µM | kcat [4, 8]: 5.52 ± 0.10 s⁻¹ | Conv. [%] ([7]; enzyme 0.002 μM): 2% | Conv. [%] ([7]; enzyme 0.02 μM): 37% | Conv. [%] ([7]; enzyme 0.2 μM): >99% | Conv. [%] ([7]; enzyme 2 μM): >99%
Structure (SMILES): CC1=CC(=O)CC(C)(C)C1=O [3a, ketoisophorone]

— publication PMC2854813 (Advanced synthesis & catalysis, 2009)
